Reference: ChEMBL document CHEMBL1125563, “Selective, centrally acting serotonin 5-HT2 antagonists. 1. 2- and 6-substituted 1-phenyl-3-(4-piperidinyl)-1H-indoles” (J Med Chem, 1992)

Legend:
Rattus norvegicus [1] = experiment: Compound was evaluated for the inhibition of quipazine-induced head twitches after 24 hr (administered perorally); 0.12-0.57; type: functional; settings: po
[2] = biological target: Serotonin 2 (5-HT2) receptor (Rattus norvegicus, UniProt P30994+P08909+P14842); experiment: Displacement of [3H]ketanserin from 5-hydroxytryptamine 2 receptor from rat cortical membranes.; type: cell membranes, Membrane
Summary of the method: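 [3H]ketanserin displacement from rat cortical membranes (5-HT2). Five concentrations across three decades in triplicate, two full curves; IC50 estimated on a log-concentration scale, given as logarithmic mean of at least two determinations.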

Mus musculus [3] = organism: Mus musculus; experiment: Compound was evaluated for the inhibition of isolation-induced aggression at a threshold of, 90 seconds; 1.3-2.9; type: functional
Summary of the method: (§1)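 Isolated male NMRI mice (3 weeks) trained to attack a nonaggressive intruder of the same strain; only mice with attack latency <25 s included. Pretested just before dosing and 2 h after sc test substance; observation maximum 180 s; at least eight mice per dose.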

Rattus norvegicus [4] = experiment: Compound was evaluated for the inhibition of pergolide-induced reactions after 2 hr (administered subcutaneously); 1.8-14.4; type: functional; settings: sc
Summary of the method: (§2)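 Male Wistar rats with unilateral 6-OHDA lesions; test drug sc 2 h before pergolide (0.05 µmol/kg sc) to induce contralateral circling. Effect of each dose expressed as percent of mean of control sessions 1 week before and 1 week after, per rat; at least four rats per dose; ED50 by log-probit analysis.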

Mus musculus [5] = organism: Mus musculus; experiment: Compound was evaluated for the inhibition of isolation-induced aggression at a threshold of 180 seconds; 1.1-2.6; type: functional; summary of the method: as §1
Rattus norvegicus [6] = experiment: Compound was evaluated for the inhibition of quipazine-induced head twitches after 24 hr (administered subcutaneously); 0.014-0.48; settings: sc
Rattus norvegicus [7] = experiment: Compound was evaluated for the inhibition of quipazine-induced head twitches after 2 h (administered subcutaneously); 0.011-0.12; type: functional; settings: sc
[8] = biological target: T1, Adrenergic receptor alpha-1 (Rattus norvegicus, UniProt P15823+P23944+P43140); experiment: Displacement of [3H]prazosin from Alpha-1 adrenergic receptor of whole rat brain membranes; type: cell membranes, Membrane
T1 sequence (P15823 whole entry): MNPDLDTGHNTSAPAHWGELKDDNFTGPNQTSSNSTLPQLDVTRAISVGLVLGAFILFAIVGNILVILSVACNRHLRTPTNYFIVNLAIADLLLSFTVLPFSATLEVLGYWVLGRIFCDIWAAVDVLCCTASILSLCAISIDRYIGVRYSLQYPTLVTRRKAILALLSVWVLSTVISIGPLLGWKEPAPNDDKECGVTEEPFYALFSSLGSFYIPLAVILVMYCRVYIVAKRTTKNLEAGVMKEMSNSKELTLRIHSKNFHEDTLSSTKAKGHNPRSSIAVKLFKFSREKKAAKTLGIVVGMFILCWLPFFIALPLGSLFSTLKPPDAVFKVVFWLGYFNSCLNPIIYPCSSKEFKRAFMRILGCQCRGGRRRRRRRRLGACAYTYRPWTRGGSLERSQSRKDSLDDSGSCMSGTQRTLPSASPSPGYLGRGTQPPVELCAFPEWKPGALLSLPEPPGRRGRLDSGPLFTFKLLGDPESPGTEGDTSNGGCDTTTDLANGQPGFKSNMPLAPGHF
T1 sequence (P23944 whole entry): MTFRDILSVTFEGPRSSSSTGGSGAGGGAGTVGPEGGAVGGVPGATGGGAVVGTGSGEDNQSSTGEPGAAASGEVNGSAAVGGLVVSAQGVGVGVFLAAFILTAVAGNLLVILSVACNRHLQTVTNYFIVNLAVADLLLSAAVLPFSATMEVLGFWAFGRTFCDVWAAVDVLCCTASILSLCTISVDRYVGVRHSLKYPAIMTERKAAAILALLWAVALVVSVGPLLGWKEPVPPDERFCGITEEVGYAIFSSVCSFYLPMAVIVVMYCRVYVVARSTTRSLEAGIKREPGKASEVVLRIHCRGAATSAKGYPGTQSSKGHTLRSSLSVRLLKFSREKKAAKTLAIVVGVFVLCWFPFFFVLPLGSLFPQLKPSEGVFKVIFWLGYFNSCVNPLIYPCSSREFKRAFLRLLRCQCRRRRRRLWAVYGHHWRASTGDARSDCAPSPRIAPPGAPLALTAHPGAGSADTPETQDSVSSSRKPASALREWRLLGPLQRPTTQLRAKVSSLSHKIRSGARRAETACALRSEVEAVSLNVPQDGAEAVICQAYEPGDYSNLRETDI
T1 sequence (P43140 whole entry): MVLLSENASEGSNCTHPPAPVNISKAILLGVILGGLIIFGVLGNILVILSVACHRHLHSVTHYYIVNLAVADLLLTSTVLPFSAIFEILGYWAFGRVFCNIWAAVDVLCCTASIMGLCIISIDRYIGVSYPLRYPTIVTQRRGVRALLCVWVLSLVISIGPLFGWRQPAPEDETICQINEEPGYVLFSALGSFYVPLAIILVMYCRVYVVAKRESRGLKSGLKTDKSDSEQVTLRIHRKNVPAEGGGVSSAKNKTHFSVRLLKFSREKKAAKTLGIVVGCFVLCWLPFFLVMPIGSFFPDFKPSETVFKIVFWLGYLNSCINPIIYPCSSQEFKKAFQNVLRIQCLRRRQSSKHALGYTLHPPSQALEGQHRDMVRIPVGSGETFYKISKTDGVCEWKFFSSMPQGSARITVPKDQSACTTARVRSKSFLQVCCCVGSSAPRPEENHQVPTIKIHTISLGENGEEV
Summary of the method: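 α1 adrenoceptor binding measured as displacement of [3H]prazosin from whole rat brain membranes. Five test-drug concentrations spanning three decades in triplicate, two full curves; IC50 from log concentration-effect curves, logarithmic mean of at least two determinations.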

Rattus norvegicus [9] = experiment: Compound was evaluated for the inhibition of pergolide-induced reactions after 2 hr (administered subcutaneously); 12-50; type: functional; settings: sc; summary of the method: as §2
Rattus norvegicus [10] = experiment: Compound was evaluated for the inhibition of quipazine-induced head twitches after 24 hr (administered perorally); 0.0091-0.16; settings: po
D(2) dopamine receptor = D(2) dopamine receptor (Rattus norvegicus, UniProt P61169); experiment: Displacement of [3H]-spiperone from Dopamine receptor D2 from rat striatal membranes; type: cell membranes, Membrane
Summary of the method: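 [3H]spiperone displacement from rat striatal membranes (D2). Five test-drug concentrations over three decades, in triplicate, two full curves; IC50 from log concentration-effect curves, reported as logarithmic mean of at least two determinations.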

Rattus norvegicus [11] = experiment: Compound was evaluated for the inhibition of quipazine-induced head twitches after 2 hr (administered subcutaneously); 0.012-0.095; type: functional; settings: sc
Rattus norvegicus [12] = experiment: Compound was evaluated for the inhibition of quipazine-induced head twitches after 2 hr (administered subcutaneously); 0.072-0.45; type: functional; settings: sc
Rattus norvegicus [13] = experiment: Compound was evaluated for the inhibition of quipazine-induced head twitches after 24 h (administered perorally); 0.031-0.20; type: functional; settings: po
Rattus norvegicus [14] = experiment: Compound was evaluated for the inhibition of pergolide-induced reactions after 2 hr (administered subcutaneously); 9.7-87; type: functional; settings: sc; summary of the method: as §2
Rattus norvegicus [15] = experiment: Compound was evaluated for the inhibition of pergolide-induced reactions after 2 hr (administered subcutaneously); 9.7-87; settings: sc
Mus musculus [16] = organism: Mus musculus; experiment: Compound was evaluated for the inhibition of isolation-induced aggression at a threshold of, 90 seconds; 3.5-18.4; type: functional
Mus musculus [17] = organism: Mus musculus; experiment: Compound was evaluated for the inhibition of isolation-induced aggression at a threshold of 180 seconds; 2.3-12.4; type: functional
[18] = biological target: T2, Alpha-1A adrenergic receptor (Rattus norvegicus, UniProt P43140); experiment: Compound was tested for the displacement of [3H]prazosin from alpha-1 adrenergic receptor of rat whole brain membranes
T2 sequence (P43140 whole entry): T1 sequence (P43140 whole entry)

Rattus norvegicus [19] = experiment: Compound was evaluated for the inhibition of pergolide-induced reactions after 2 hr (administered subcutaneously); type: functional; settings: sc; summary of the method: as §2
Rattus norvegicus [20] = experiment: Compound was evaluated for the inhibition of quipazine-induced head twitches after 2 hr (administered subcutaneously); 0.056-0.18; type: functional; settings: sc
Mus musculus [21] = organism: Mus musculus; experiment: Compound was evaluated for the inhibition of isolation-induced aggression at a threshold of, 90 seconds
Mus musculus [22] = organism: Mus musculus; experiment: Compound was evaluated for the inhibition of isolation-induced aggression at a threshold of 180 seconds
Rattus norvegicus [23] = experiment: Compound was evaluated for the inhibition of quipazine-induced head twitches after 24 hr (administered subcutaneously); 0.35-2.7; type: functional; settings: sc

Chain of D(2) dopamine receptor (P61169 whole entry): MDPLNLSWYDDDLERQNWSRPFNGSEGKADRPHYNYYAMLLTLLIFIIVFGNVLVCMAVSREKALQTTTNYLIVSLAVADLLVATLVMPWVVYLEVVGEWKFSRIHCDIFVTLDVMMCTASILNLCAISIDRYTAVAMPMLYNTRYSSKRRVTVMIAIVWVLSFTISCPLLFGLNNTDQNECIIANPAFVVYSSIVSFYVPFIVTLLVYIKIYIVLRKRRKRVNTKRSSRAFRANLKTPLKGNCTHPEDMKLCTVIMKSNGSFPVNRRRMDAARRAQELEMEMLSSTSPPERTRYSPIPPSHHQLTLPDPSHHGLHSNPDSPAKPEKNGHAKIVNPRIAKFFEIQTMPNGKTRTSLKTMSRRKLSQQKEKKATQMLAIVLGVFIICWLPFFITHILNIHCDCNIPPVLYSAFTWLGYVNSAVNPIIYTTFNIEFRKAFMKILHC

For O=C1NCCN1CCN1CCC(c2cn(-c3ccc(F)cc3)c3ccccc23)CC1, the ED50 (Rattus norvegicus [1]) was 0.26 µmol/kg, the IC50 [2] was 0.72 nM and the ED50 (Mus musculus [3]) was 1.9 µmol/kg. For the same molecule, the ED50 (Rattus norvegicus [4]) was 5.1 µmol/kg, the ED50 (Mus musculus [5]) was 1.7 µmol/kg and the ED50 (Rattus norvegicus [6]) was 0.082 µmol/kg. For the same molecule, the ED50 (Rattus norvegicus [7]) was 0.036 µmol/kg and the IC50 [8] was 3 nM.
O=C1NCCN1CCN1CCC(c2cn(-c3ccc(F)cc3)c3cc(F)ccc23)CC1 was tested, and the IC50 [2] was 0.73 nM, the ED50 (Rattus norvegicus [9]) was 25 µmol/kg and the ED50 (Rattus norvegicus [10]) was 0.038 µmol/kg. For the same molecule, the IC50 (D(2) dopamine receptor) was 36 nM, the IC50 [8] was 2.2 nM and the ED50 (Rattus norvegicus [11]) was 0.034 µmol/kg.
For Cc1c(C2CCN(CCN3CCNC3=O)CC2)c2ccccc2n1-c1ccc(F)cc1, the IC50 [2] was 0.59 nM, the ED50 (Rattus norvegicus [12]) was 0.18 µmol/kg and the ED50 (Rattus norvegicus [13]) was 0.078 µmol/kg. The ED50 (Rattus norvegicus [14]) was 29 µmol/kg, the ED50 (Rattus norvegicus [15]) was 29 µmol/kg and the IC50 [8] was 76 nM.
With c1cc2c(c(N3CCNCC3)c1)OCCO2 [ELTOPRAZINE] the ED50 (Mus musculus [16]) was 8 µmol/kg and the ED50 (Mus musculus [17]) was 5.4 µmol/kg.
With Cc1nc2sccn2c(=O)c1CCN1CCC(=C(c2ccc(F)cc2)c2ccc(F)cc2)CC1 [RITANSERIN] the IC50 [18] was 47 nM, the ED50 (Rattus norvegicus [19]) was > 21 µmol/kg and the ED50 (Rattus norvegicus [20]) was 0.1 µmol/kg. For the same molecule, the ED50 (Mus musculus [21]) was > 10 µmol/kg, the ED50 (Mus musculus [22]) was > 10 µmol/kg and the ED50 (Rattus norvegicus [23]) was 0.98 µmol/kg.
